Laboratory results published in ChEMBL document CHEMBL1134594 (J Med Chem, 2001).
Where a SMILES comes first, the peptide text is derived from it. Bridges are numbered along the chain shown (N, C = ends).

Columns and labels:
[1] = target: Adenylate cyclase; experiment: Adenylate cyclase activity measured as PA2; format: protein assay
[2] = target: Glucagon receptor (Rattus norvegicus, UniProt P30082); experiment: Glucagon receptor binding measured as 50% inhibitory concentration
Procedure, shortened: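 Membranes (50 µg protein) were taken from the livers of male Sprague Dawley rats (200-250 g), purified on a sucrose gradient. […] Nonspecific binding was defined with excess unlabeled peptide and subtracted. Run in triplicate, repeated twice.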

[3] = target: T1, Adenylate cyclase (Rattus norvegicus) (UniProt D4A3N4+P26770+Q04400+P26769+Q03343+P40146+Q8CFM9+P21932); experiment: Adenylate cyclase activity measured as percentage stimulation at (20uM); format: protein assay
Procedure, shortened: (§1)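 Rat liver plasma membranes (35 µg protein) incubated in 0.1 mL of 25 mM Tris (pH 7.5) with 0.4% BSA, 1 mM [α-32P]ATP, 5 mM MgCl2, GTP, 1 mM EDTA, 1 mM cAMP with [3H]cAMP tracer, and a phosphocreatine/creatine phosphokinase ATP-regenerating system. Labeled cAMP was isolated on Dowex cation-exchange and alumina columns.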

[4] = target: Adenylate cyclase; experiment: Adenylate cyclase activity measured as 50% inhibitory concentration; format: protein assay
[5] = target: T1, Adenylate cyclase (Rattus norvegicus); experiment: Adenylate cyclase activity measured as percentage stimulation at 20 uM; format: protein assay; procedure, shortened: as §1
[6] = target: T1, Adenylate cyclase (Rattus norvegicus); experiment: Adenylate cyclase activity measured as percentage stimulation; format: protein assay; design: concentration or dose not given beside the values
[7] = target: T1, Adenylate cyclase (Rattus norvegicus); experiment: Adenylate cyclase activity measured as percentage stimulation at (1 uM); format: protein assay; procedure, shortened: as §1

Chain of Glucagon receptor (P30082 whole entry): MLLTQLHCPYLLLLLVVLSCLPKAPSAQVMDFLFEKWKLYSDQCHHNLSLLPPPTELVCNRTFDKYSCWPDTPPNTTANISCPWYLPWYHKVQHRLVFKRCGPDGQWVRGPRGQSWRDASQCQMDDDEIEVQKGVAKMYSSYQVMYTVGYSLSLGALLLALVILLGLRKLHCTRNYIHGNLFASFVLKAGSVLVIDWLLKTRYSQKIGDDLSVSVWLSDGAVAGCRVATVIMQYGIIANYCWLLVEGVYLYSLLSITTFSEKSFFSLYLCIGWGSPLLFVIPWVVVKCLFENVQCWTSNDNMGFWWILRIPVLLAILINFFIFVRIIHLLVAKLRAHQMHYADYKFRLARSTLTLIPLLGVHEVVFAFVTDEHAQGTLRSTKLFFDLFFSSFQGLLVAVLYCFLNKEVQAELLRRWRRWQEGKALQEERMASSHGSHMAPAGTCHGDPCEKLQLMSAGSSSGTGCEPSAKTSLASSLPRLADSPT

Row | pA2 [1] | IC50 [2] [nM] | Activity [3] [%] | EC50 [4] [nM] | Activity [5] [%] | Activity [6] [%] | Activity [7] [%] | Compound
1 | 8.28 | 6 | – | – | – | – | – | CSCC[C@H](NC(=O)[C@H](CC(C)C)NC(=O)[C@H](Cc1c[nH]c2ccccc12)NC(=O)[C@H](CCC(N)=O)NC(=O)[C@@H](NC(=O)[C@H](Cc1ccccc1)NC(=O)[C@H](CC(=O)O)NC(=O)[C@H](CCC(N)=O)NC(=O)[C@H](C)NC(=O)[C@H](CCCN=C(N)N)NC(=O)[C@H](CCCN=C(N)N)NC(=O)[C@H](CO)NC(=O)[C@H](CC(=O)O)NC(=O)[C@H](CC(C)C)NC(=O)[C@H](Cc1ccc(O)cc1)NC(=O)[C@H](CCCCN)NC(=O)[C@H](CO)NC(=O)[C@H](Cc1ccc(O)cc1)NC(=O)[C@H](CC(=O)O)NC(=O)[C@H](CO)NC(=O)[C@@H]1CCC(=O)NCCCC[C@H](NC(=O)[C@H](CO)NC(=O)[C@@H](N)Cc2c[nH]cn2)C(=O)NCC(=O)N[C@@H]([C@@H](C)O)C(=O)N[C@@H](Cc2ccccc2)C(=O)N1)C(C)C)C(=O)N[C@@H](CC(N)=O)C(=O)N[C@H](C(=O)O)[C@@H](C)O (H-HSKGTFESDYSKYLDSRRAQDFVQWLMNT-OH; lactam 3-7)
2 | – | 562 | – | 7500 | 30 | – | – | CSCC[C@H](NC(=O)[C@H](CC(C)C)NC(=O)[C@H](Cc1c[nH]c2ccccc12)NC(=O)[C@H](CCC(N)=O)NC(=O)[C@@H](NC(=O)[C@H](Cc1ccccc1)NC(=O)[C@H](CC(=O)O)NC(=O)[C@H](CCC(N)=O)NC(=O)[C@@H]1CSSC[C@H](NC(=O)[C@H](Cc2ccc(O)cc2)NC(=O)[C@H](CCCCN)NC(=O)[C@H](CO)NC(=O)[C@H](Cc2ccc(O)cc2)NC(=O)[C@H](CC(=O)O)NC(=O)[C@H](CO)NC(=O)[C@@H](NC(=O)[C@H](Cc2ccccc2)NC(=O)[C@@H](NC(=O)CNC(=O)[C@H](CCC(N)=O)NC(=O)[C@H](CO)NC(=O)[C@@H](N)Cc2c[nH]cn2)[C@@H](C)O)[C@@H](C)O)C(=O)N[C@@H](CC(=O)O)C(=O)N[C@@H](CO)C(=O)N[C@@H](CCCN=C(N)N)C(=O)N[C@@H](CCCN=C(N)N)C(=O)N1)C(C)C)C(=O)N[C@@H](CC(N)=O)C(=O)N[C@H](C(=O)O)[C@@H](C)O (H-HSQGTFTSDYSKYCDSRRCQDFVQWLMNT-OH; disulfide 14-19)
3 | – | 652 | – | 23 | – | 19 | – | CSCC[C@H](NC(=O)[C@H](CC(C)C)NC(=O)[C@H](Cc1c[nH]c2ccccc12)NC(=O)[C@H](CCC(N)=O)NC(=O)[C@@H](NC(=O)[C@H](Cc1ccccc1)NC(=O)[C@H](CC(=O)O)NC(=O)[C@H](CCC(N)=O)NC(=O)[C@H](C)NC(=O)[C@H](CCCN=C(N)N)NC(=O)[C@H](CCCN=C(N)N)NC(=O)[C@H](CO)NC(=O)[C@H](CC(=O)O)NC(=O)[C@H](CC(C)C)NC(=O)[C@@H]1CCC(=O)NCCCC[C@H](NC(=O)[C@H](CO)NC(=O)[C@@H](NC(=O)[C@H](Cc2ccccc2)NC(=O)[C@@H](NC(=O)CNC(=O)[C@H](CCC(N)=O)NC(=O)[C@H](CO)NC(=O)[C@@H](N)Cc2c[nH]cn2)[C@@H](C)O)[C@@H](C)O)C(=O)N[C@@H](Cc2ccc(O)cc2)C(=O)N[C@@H](CO)C(=O)N[C@@H](CCCCN)C(=O)N1)C(C)C)C(=O)N[C@@H](CC(N)=O)C(=O)N[C@H](C(=O)O)[C@@H](C)O (H-HSQGTFTSKYSKELDSRRAQDFVQWLMNT-OH; lactam 9-13)
4 | 8.26 | 0.2 | – | 390 | – | 12 | – | CSCC[C@H](NC(=O)[C@H](CC(C)C)NC(=O)[C@H](Cc1c[nH]c2ccccc12)NC(=O)[C@H](CCC(N)=O)NC(=O)[C@@H](NC(=O)[C@H](Cc1ccccc1)NC(=O)[C@H](CC(=O)O)NC(=O)[C@H](CCC(N)=O)NC(=O)[C@H](C)NC(=O)[C@H](CCCN=C(N)N)NC(=O)[C@H](CCCN=C(N)N)NC(=O)[C@H](CO)NC(=O)[C@H](CC(=O)O)NC(=O)[C@H](CC(C)C)NC(=O)[C@H](Cc1ccc(O)cc1)NC(=O)[C@H](CCCCN)NC(=O)[C@H](CO)NC(=O)[C@H](Cc1ccc(O)cc1)NC(=O)[C@@H]1CCC(=O)NCCCC[C@H](NC(=O)CNC(=O)[C@H](CCC(N)=O)NC(=O)[C@H](CO)NC(=O)[C@@H](N)Cc2c[nH]cn2)C(=O)N[C@@H](Cc2ccccc2)C(=O)N[C@@H]([C@@H](C)O)C(=O)N[C@@H](CO)C(=O)N1)C(C)C)C(=O)N[C@@H](CC(N)=O)C(=O)N[C@H](C(=O)O)[C@@H](C)O (H-HSQGKFTSEYSKYLDSRRAQDFVQWLMNT-OH; lactam 5-9)

The remaining lines, values behind:

Row | Compound | pA2 [1] | IC50 [2] [nM] | Activity [3] [%] | EC50 [4] [nM] | Activity [5] [%] | Activity [6] [%] | Activity [7] [%]
5 | CSCC[C@H](NC(=O)[C@H](CC(C)C)NC(=O)[C@H](Cc1c[nH]c2ccccc12)NC(=O)[C@H](CCC(N)=O)NC(=O)[C@@H](NC(=O)[C@H](Cc1ccccc1)NC(=O)[C@H](CC(=O)O)NC(=O)[C@H](CCC(N)=O)NC(=O)[C@H](C)NC(=O)[C@H](CCCN=C(N)N)NC(=O)[C@H](CCCN=C(N)N)NC(=O)[C@H](CO)NC(=O)[C@H](CC(=O)O)NC(=O)[C@H](CC(C)C)NC(=O)[C@H](Cc1ccc(O)cc1)NC(=O)[C@@H]1CSSC[C@H](NC(=O)[C@H](Cc2ccccc2)NC(=O)[C@@H](NC(=O)CNC(=O)[C@H](CCC(N)=O)NC(=O)[C@H](CO)NC(=O)[C@@H](N)Cc2c[nH]cn2)[C@@H](C)O)C(=O)N[C@@H](CO)C(=O)N[C@@H](CC(=O)O)C(=O)N[C@@H](Cc2ccc(O)cc2)C(=O)N[C@@H](CO)C(=O)N1)C(C)C)C(=O)N[C@@H](CC(N)=O)C(=O)N[C@H](C(=O)O)[C@@H](C)O (H-HSQGTFCSDYSCYLDSRRAQDFVQWLMNT-OH; disulfide 7-12) | – | 558 | 53 | 5900 | – | – | –
6 | CSCC[C@H](NC(=O)[C@H](CC(C)C)NC(=O)[C@H](Cc1c[nH]c2ccccc12)NC(=O)[C@H](CCC(N)=O)NC(=O)[C@@H](NC(=O)[C@H](Cc1ccccc1)NC(=O)[C@H](CC(=O)O)NC(=O)[C@H](CCC(N)=O)NC(=O)[C@H](C)NC(=O)[C@H](CCCN=C(N)N)NC(=O)[C@H](CCCN=C(N)N)NC(=O)[C@H](CO)NC(=O)[C@H](CC(=O)O)NC(=O)[C@H](CC(C)C)NC(=O)[C@H](Cc1ccc(O)cc1)NC(=O)[C@H](CS)NC(=O)[C@H](CO)NC(=O)[C@H](Cc1ccc(O)cc1)NC(=O)[C@H](CC(=O)O)NC(=O)[C@H](CO)NC(=O)[C@H](CS)NC(=O)[C@H](Cc1ccccc1)NC(=O)[C@@H](NC(=O)CNC(=O)[C@H](CCC(N)=O)NC(=O)[C@H](CO)NC(=O)[C@@H](N)Cc1c[nH]cn1)[C@@H](C)O)C(C)C)C(=O)N[C@@H](CC(N)=O)C(=O)N[C@H](C(=O)O)[C@@H](C)O (H-HSQGTFCSDYSCYLDSRRAQDFVQWLMNT-OH) | – | – | 100 | 59 | – | – | –
7 | CSCC[C@H](NC(=O)[C@H](CC(C)C)NC(=O)[C@H](Cc1c[nH]c2ccccc12)NC(=O)[C@H](CCC(N)=O)NC(=O)[C@@H](NC(=O)[C@H](Cc1ccccc1)NC(=O)[C@H](CC(=O)O)NC(=O)[C@H](CCC(N)=O)NC(=O)[C@H](C)NC(=O)[C@H](CCCN=C(N)N)NC(=O)[C@H](CCCN=C(N)N)NC(=O)[C@H](CO)NC(=O)[C@H](CC(=O)O)NC(=O)[C@H](CC(C)C)NC(=O)[C@H](Cc1ccc(O)cc1)NC(=O)[C@H](CCCCN)NC(=O)[C@H](CO)NC(=O)[C@H](Cc1ccc(O)cc1)NC(=O)[C@@H]1CSSC[C@H](NC(=O)[C@H](CCC(N)=O)NC(=O)[C@H](CO)NC(=O)[C@@H](N)Cc2c[nH]cn2)C(=O)N[C@@H]([C@@H](C)O)C(=O)N[C@@H](Cc2ccccc2)C(=O)N[C@@H]([C@@H](C)O)C(=O)N[C@@H](CO)C(=O)N1)C(C)C)C(=O)N[C@@H](CC(N)=O)C(=O)N[C@H](C(=O)O)[C@@H](C)O (H-HSQCTFTSCYSKYLDSRRAQDFVQWLMNT-OH; disulfide 4-9) | – | 84.5 | – | 295 | – | 7.5 | –
8 | CSCC[C@H](NC(=O)[C@H](CC(C)C)NC(=O)[C@H](Cc1c[nH]c2ccccc12)NC(=O)[C@H](CCC(N)=O)NC(=O)[C@@H](NC(=O)[C@H](Cc1ccccc1)NC(=O)[C@H](CC(=O)O)NC(=O)[C@H](CCC(N)=O)NC(=O)[C@H](C)NC(=O)[C@H](CCCN=C(N)N)NC(=O)[C@H](CCCN=C(N)N)NC(=O)[C@H](CO)NC(=O)[C@H](CC(=O)O)NC(=O)[C@H](CC(C)C)NC(=O)[C@H](Cc1ccc(O)cc1)NC(=O)[C@H](CCCCN)NC(=O)[C@H](CO)NC(=O)[C@H](Cc1ccc(O)cc1)NC(=O)[C@H](CS)NC(=O)[C@H](CO)NC(=O)[C@@H](NC(=O)[C@H](Cc1ccccc1)NC(=O)[C@@H](NC(=O)[C@H](CS)NC(=O)[C@H](CCC(N)=O)NC(=O)[C@H](CO)NC(=O)[C@@H](N)Cc1c[nH]cn1)[C@@H](C)O)[C@@H](C)O)C(C)C)C(=O)N[C@@H](CC(N)=O)C(=O)N[C@H](C(=O)O)[C@@H](C)O (H-HSQCTFTSCYSKYLDSRRAQDFVQWLMNT-OH) | – | 3.6 | – | 295 | – | 18 | –
9 | CSCC[C@H](NC(=O)[C@H](CC(C)C)NC(=O)[C@H](Cc1c[nH]c2ccccc12)NC(=O)[C@H](CCC(N)=O)NC(=O)[C@@H](NC(=O)[C@H](Cc1ccccc1)NC(=O)[C@H](CC(=O)O)NC(=O)[C@H](CCC(N)=O)NC(=O)[C@H](CS)NC(=O)[C@H](CCCN=C(N)N)NC(=O)[C@H](CCCN=C(N)N)NC(=O)[C@H](CO)NC(=O)[C@H](CC(=O)O)NC(=O)[C@H](CS)NC(=O)[C@H](Cc1ccc(O)cc1)NC(=O)[C@H](CCCCN)NC(=O)[C@H](CO)NC(=O)[C@H](Cc1ccc(O)cc1)NC(=O)[C@H](CC(=O)O)NC(=O)[C@H](CO)NC(=O)[C@@H](NC(=O)[C@H](Cc1ccccc1)NC(=O)[C@@H](NC(=O)CNC(=O)[C@H](CCC(N)=O)NC(=O)[C@H](CO)NC(=O)[C@@H](N)Cc1c[nH]cn1)[C@@H](C)O)[C@@H](C)O)C(C)C)C(=O)N[C@@H](CC(N)=O)C(=O)N[C@H](C(=O)O)[C@@H](C)O (H-HSQGTFTSDYSKYCDSRRCQDFVQWLMNT-OH) | – | 13.7 | – | 236 | – | – | 100
